Results on six compounds are retold here after ChEMBL document CHEMBL2146423, “Photoresponsive 5'-cap for the reversible photoregulation of gene expression” (Bioorg Med Chem Lett, 2011).

Activity calls are given as the source filed them. No cut-off for these calls is given here.

Data set [1] relates to Nucleic Acid. The experiment in a line: Binding affinity to Aequorea victoria GFP mRNA in insect cell extract assessed as inhibition of mRNA translation at 4.8 mM irradiated with 410 nm monochromatic light for 2 mins measured after 10 hrs by fluorescence assay. Type of data set: nucleic-acid assay. The gist of the method: (§1)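 Capped GFP mRNA made by in vitro T7 transcription (37 °C, 4 h; poly(A)30 template), DNase-digested and purified, then translated in insect cell extract. Before translation the mixture was irradiated at room temperature for 2 min at 410 nm (cis to trans) or 310 nm (trans to cis). GFP read by fluorescence.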

Data set [2] can be described thus: Thermal stability of the compound assessed as compound isomerization at 80 degC after 20 hrs. Type of data set: physicochemical. The gist of the method: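 Cis and trans isomers held at 80 °C for 20 h and checked for thermal isomerization. Isomers were generated with a 300 W xenon lamp at 25 °C, 2 cm from the source: 410 nm (103 mW/cm2) or 310 nm (81 mW/cm2), 2 min each. Isomer content measured by HPLC peak area.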

Data set [3] deals with Nucleic Acid. Briefly: Binding affinity to Aequorea victoria GFP mRNA in insect cell extract assessed as mRNA translational efficiency at 4.8 mM irradiated with 410 nm monochromatic light for 2 mins measured after 10 hrs by fluorescence assay relative to normal-capped mRNA. Type of data set: nucleic-acid assay. The gist of the method:
as §1

The test system of data set [4] is Nucleic Acid. The experiment in a line: Binding affinity to Aequorea victoria GFP mRNA in insect cell extract assessed as mRNA translational efficiency at 4.8 mM irradiated with 410 nm monochromatic light for 2 mins measured after 10 hrs by fluorescence assay. Type of data set: nucleic-acid assay. The gist of the method: as §1
Data set [5] concerns Nucleic Acid. The experiment in a line: Binding affinity to Aequorea victoria GFP mRNA in insect cell extract assessed as increase in mRNA translation at 4.8 mM irradiated with 310 nm monochromatic light for 2 mins measured up to 60 mins by time course fluorescence assay. Type of data set: nucleic-acid assay. The gist of the method:
(§2)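 GFP mRNA capped at the 5' end during in vitro T7 transcription (37 °C, 4 h; PCR template carrying a 30-base poly(A) tail), then DNase-treated and purified. Translated in insect cell extract. Sample irradiated 2 min at 310 nm at 0 and 130 min and 2 min at 410 nm at 60 min. GFP fluorescence (ex 480 nm, em 509 nm) recorded over time, with normal-capped mRNA run alongside.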

The test system of data set [6] is Nucleic Acid. The experiment in a line: Binding affinity to Aequorea victoria GFP mRNA in insect cell extract assessed as inhibition of mRNA translation at 4.8 mM irradiated with 310 nm monochromatic light for 2 mins measured after 10 hrs by fluorescence assay. Type of data set: nucleic-acid assay. The procedure, abridged:
as §1

Data set [7] has as its system Nucleic Acid. Briefly: Binding affinity to Aequorea victoria GFP mRNA in insect cell extract assessed as increase in mRNA translation at 4.8 mM irradiated with 310 nm monochromatic light for 2 mins measured after 130 mins by time course fluorescence assay. Type of data set: nucleic-acid assay. The procedure, abridged:
as §2

On to `CCN(CC)CC.CCN(CC)CC.C[n+]1c(/C=C\c2ccc3c(c2)Cc2ccccc2-3)n([C@@H]2O[C@H](COP(=O)(O)OP(=O)(O)OP(=O)([O-])OC[C@H]3O[C@@H](n4cnc5c(=O)[nH]c(N)nc54)[C@H](O)[C@@H]3O)[C@@H](O)[C@H]2O)c2nc(N)[nH]c(=O)c21`, for which the inhibition entry with Nucleic Acid [1] was “Active”. Also, the Stability result in data set [2] is “Stable”.
As for `CCN(CC)CC.CCN(CC)CC.C[n+]1c(/C=C\c2ccccc2)n([C@@H]2O[C@H](COP(=O)([O-])OP(=O)(O)OP(=O)(O)OC[C@H]3O[C@@H](n4cnc5c(=O)[nH]c(N)nc54)[C@H](O)[C@@H]3O)[C@@H](O)[C@H]2O)c2nc(N)[nH]c(=O)c21`, the Stability entry in data set [2] was “Stable”. Also, in the data set on Nucleic Acid [3], the fold change (FC) was determined as 2.2.
As for `CCN(CC)CC.CCN(CC)CC.C[n+]1c(/C=C\c2ccc3ccccc3c2)n([C@@H]2O[C@H](COP(=O)(O)OP(=O)(O)OP(=O)([O-])OC[C@H]3O[C@@H](n4cnc5c(=O)[nH]c(N)nc54)[C@H](O)[C@@H]3O)[C@@H](O)[C@H]2O)c2nc(N)[nH]c(=O)c21`, in the data set with Nucleic Acid [4], the result was Active. Moreover, the Stability result in data set [2] was “Stable”.
As for `CCN(CC)CC.CCN(CC)CC.C[n+]1c(/C=C/c2ccccc2)n([C@@H]2O[C@H](COP(=O)([O-])OP(=O)(O)OP(=O)(O)OC[C@H]3O[C@@H](n4cnc5c(=O)[nH]c(N)nc54)[C@H](O)[C@@H]3O)[C@@H](O)[C@H]2O)c2nc(N)[nH]c(=O)c21`, in data set [2], the Stability result is reported as “Stable”.
With `CCN(CC)CC.CCN(CC)CC.C[n+]1c(/C=C/c2ccc3ccccc3c2)n([C@@H]2O[C@H](COP(=O)([O-])OP(=O)(O)OP(=O)(O)OC[C@H]3O[C@@H](n4cnc5c(=O)[nH]c(N)nc54)[C@H](O)[C@@H]3O)[C@@H](O)[C@H]2O)c2nc(N)[nH]c(=O)c21`, the result in the data set with Nucleic Acid [5] and in the data set with Nucleic Acid [7] was inactive. Moreover, the inhibition entry with Nucleic Acid [6] is “Active”. Besides, the Stability result in data set [2] is “Stable”.
For the compound `CCN(CC)CC.CCN(CC)CC.C[n+]1c(/C=C/c2ccc3c(c2)Cc2ccccc2-3)n([C@@H]2O[C@H](COP(=O)([O-])OP(=O)(O)OP(=O)(O)OC[C@H]3O[C@@H](n4cnc5c(=O)[nH]c(N)nc54)[C@H](O)[C@@H]3O)[C@@H](O)[C@H]2O)c2nc(N)[nH]c(=O)c21`, the inhibition entry in the data set with Nucleic Acid [6] is “Active”. In data set [2], the Stability entry was “Stable”.
